{"data": "Assay results collected from several papers", "target": "Mitogen-activated protein kinase 3 (MAPK3, Homo sapiens, UniProt P27361)", "note": "Lines come from different studies, so protocols differ."}
{"SMILES": "O=C(NCC1CCOCC1)c1n[nH]cc1NC(=O)c1c(F)cccc1F", "test": "binding, competition with immobilised ligand", "conditions": "1 µM", "remaining binding [%]": 100}
{"SMILES": "N#Cc1ccccc1CSc1nnc2c(n1)[nH]c1ccccc12", "test": "binding, competition with immobilised ligand", "conditions": "10 µM", "remaining binding [%]": 89}
{"SMILES": "C[C@@H]1CN(c2ccc3ncc(-c4ccc5[nH]nc(C6CC6)c5c4)n3n2)C[C@H](C)O1", "test": "binding, competition with immobilised ligand", "conditions": "0.5 µM", "remaining binding [%]": 100}
{"SMILES": "c1ccc(N2CCN(Cc3nc4ccccc4[nH]3)CC2)nc1", "test": "binding, competition with immobilised ligand", "conditions": "1 µM", "remaining binding [%]": 100}
{"SMILES": "CN(CCCC(F)(F)F)c1nccc(-c2cnn3ncccc23)n1", "test": "binding", "conditions": "1 µM", "remaining binding [%]": 97}
{"SMILES": "O=C(c1ccc(Nc2ncc(Cl)c(-c3ccc(Cl)s3)n2)cc1)N1CCC(N2CCCC2)CC1", "test": "binding, competition with immobilised ligand", "conditions": "1 µM", "remaining binding [%]": 98}
{"SMILES": "COc1cnc(Nc2cccc(S(N)(=O)=O)c2)nc1N1CCN(c2ccccc2)CC1", "test": "binding, competition with immobilised ligand", "conditions": "1 µM", "remaining binding [%]": 100}
{"SMILES": "F[C@@H]1CCN(c2nccc(-c3cnn4ncccc34)n2)C1", "test": "binding", "conditions": "1 µM", "remaining binding [%]": 85}
{"SMILES": "COc1cc(-c2cn(C3CCc4ccccc4N(CC(F)(F)F)C3=O)nn2)ccc1-n1ccc(C)n1 (centres unmarked)", "test": "cell-free assay, competition with immobilised ligand", "conditions": "1 µM", "remaining binding [%]": 100}
{"SMILES": "COc1ncc2cc3ccccc3nc2c1C#N", "test": "cell-free assay, competition with immobilised ligand", "conditions": "5 µM", "remaining binding [%]": 93}
{"SMILES": "c1cnn2ncc(-c3ccnc(N4CCC45COC5)n3)c2c1", "test": "binding", "conditions": "1 µM", "remaining binding [%]": 94}
{"SMILES": "COc1cccc(CNC(=O)c2nc3scc(COCc4ccc(C(=O)O)cc4)c3c(=O)[nH]2)c1", "test": "cell-free assay, competition with immobilised ligand", "conditions": "1 µM", "remaining binding [%]": 100}
{"SMILES": "CCN1CCN(Cc2ccc(C(=O)Nc3ccc(C)c(Oc4ccc5c(c4)CC(=O)N5)c3)cc2C(F)(F)F)CC1", "test": "binding, competition with immobilised ligand", "conditions": "1 µM", "remaining binding [%]": 100}
{"SMILES": "C[C@@H](c1cccc(C#N)c1)n1cc(Cl)cc(C(N)=O)c1=N", "test": "cell-free assay, competition with immobilised ligand", "conditions": "1 µM", "remaining binding [%]": 100}
{"SMILES": "CC1CCCN1c1nccc(-c2cnn3ncccc23)n1 (centres unmarked)", "test": "binding", "conditions": "1 µM", "remaining binding [%]": 86}
{"SMILES": "COc1cnc(Nc2cccc(S(N)(=O)=O)c2)nc1N1CCN(c2ccccc2)C(=O)C1", "test": "binding, competition with immobilised ligand", "conditions": "1 µM", "remaining binding [%]": 100}
{"SMILES": "C=CC(=O)N1CCC(C(=O)NCC(=O)N2CCN(c3nc(-c4cnc(N)nc4C(F)F)nc(N4CCOCC4)n3)CC2)CC1", "test": "binding, competition with immobilised ligand", "conditions": "1 µM", "remaining binding [%]": 100}
{"SMILES": "O=C(c1ccc(Nc2nccc(-c3cc4ccccc4s3)n2)cc1)N1CCC(N2CCCC2)CC1", "test": "binding, competition with immobilised ligand", "conditions": "1 µM", "remaining binding [%]": 100}
{"SMILES": "CN([C@@H]1CCc2c(CC(=O)O)c3cc(S(C)(=O)=O)ccc3n2C1)S(=O)(=O)c1ccc(F)cc1", "test": "cell-free assay, competition with immobilised ligand", "conditions": "1 µM", "remaining binding [%]": 92}
{"SMILES": "N[C@@H]1CCN(c2nccc(-c3cnn4ncccc34)n2)C1", "test": "binding", "conditions": "1 µM", "remaining binding [%]": 91}
{"SMILES": "C[C@@H](c1ccc(-n2cnc3c(N)ncnc32)cc1)N1CCc2nn(C)c(Cc3ccccc3)c2C1=O", "test": "binding, competition with immobilised ligand", "conditions": "0.1 µM", "remaining binding [%]": 100}
{"SMILES": "C[C@@H]1CCN(c2nccc(-c3cnn4ncccc34)n2)C1", "test": "binding", "conditions": "1 µM", "remaining binding [%]": 83}
{"SMILES": "COCCOc1nc(-c2ccc(Cl)nc2)nc2c1CN(C(=O)c1ncn3ccccc13)CC2", "test": "cell-free assay, competition with immobilised ligand", "conditions": "0.1 µM", "remaining binding [%]": 89}
{"SMILES": "O=C(c1ccc(Nc2ncc(Cl)c(-c3cc4ccccc4s3)n2)cc1)N1CCC(N2CCCC2)CC1", "test": "binding, competition with immobilised ligand", "conditions": "1 µM", "remaining binding [%]": 97}
{"SMILES": "N#Cc1ccc(Nc2ccc3[nH]c(=O)[nH]c3c2)c(Cl)c1", "test": "cell-free assay, competition with immobilised ligand", "conditions": "1 µM", "remaining binding [%]": 95}
{"SMILES": "CN(c1nccc(-c2cnn3ncccc23)n1)C1CC1", "test": "binding", "conditions": "1 µM", "remaining binding [%]": 89}
